In ChEMBL document CHEMBL3351274, “Sensitization of tumor necrosis factor-related apoptosis-inducing ligand (TRAIL)-resistant primary prostate cancer cells by isoegomaketone from Perilla frutescens” (J Nat Prod, 2014):
Active and inactive are the calls of the source. The rule behind the calls is not given here.

Assays:
[1] = Induction of apoptosis in human RC-58T/h/SA#4 cells assessed as Bcl-2 activation at 20 uM after 24 hrs by immunoblotting analysis relative to untreated control; format: functional
Summary of the method: (§1)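 Cells grown in DMEM/10% FBS at 37 °C, 5% CO2, then treated 24 h with compound (20 μM) with or without TRAIL (100 ng/mL). Whole lysates were used for Bax and Bcl-2. Cytosolic and mitochondrial fractions were prepared with a mitochondria isolation kit for AIF and cytochrome c. Blotting used 10 μg protein/lane, 12% SDS-PAGE, nitrocellulose, overnight primary antibody at 4 °C and ECL detection.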

Homo sapiens [2] = organism: Homo sapiens; assay: Induction of apoptosis in human RC-58T/h/SA#4 cells assessed as cytochrome C level in mitochondria at 20 uM after 24 hrs by immunoblotting analysis relative to untreated control; format: functional, cell-based; summary of the method: as §1
Homo sapiens [3] = organism: Homo sapiens; assay: Induction of apoptosis in human RC-58T/h/SA#4 cells assessed as DR5 expression after 24 hrs by immunoblotting analysis relative to untreated control; format: functional, cell-based
[4] = Induction of apoptosis in human RC-58T/h/SA#4 cells assessed as DR4 expression at 2.5 uM after 24 hrs by immunoblotting analysis relative to untreated control; format: functional
[5] = Induction of apoptosis in human RC-58T/h/SA#4 cells assessed as DR5 expression at 2.5 uM after 24 hrs by immunoblotting analysis relative to untreated control; format: functional
[6] = Induction of apoptosis in human RC-58T/h/SA#4 cells assessed as DR5 expression at 40 uM after 24 hrs by immunoblotting analysis relative to untreated control; format: functional
[7] = Induction of apoptosis in human RC-58T/h/SA#4 cells assessed as DR4 expression at 20 uM after 12 hrs by immunoblotting analysis relative to untreated control; format: functional
[8] = Induction of apoptosis in human RC-58T/h/SA#4 cells assessed as DR5 expression at 20 uM after 18 hrs by immunoblotting analysis relative to untreated control; format: functional
[9] = Sensitization of TRAIL-induced apoptosis in human RC-58T/h/SA#4 cells assessed as procaspase-8 activation at 20 uM after 24 hrs by immunoblotting analysis in presence of Dr5 Fc chimera relative to untreated control; format: functional
Summary of the method: (§2)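 Cells pretreated 2 h with 100 ng/mL DR5 Fc chimera, then given 20 μM compound and/or 100 ng/mL TRAIL for 24 h. Total lysates immunoblotted (12% SDS-PAGE, nitrocellulose) for caspase-3, -8, -9 and PARP cleavage, with HRP secondary and ECL detection.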

[10] = Sensitization of TRAIL-induced apoptosis in human RC-58T/h/SA#4 cells assessed as procaspase-3 activation at 20 uM after 24 hrs by immunoblotting analysis in presence of Dr5 Fc chimera relative to untreated control; format: functional; summary of the method: as §2
Homo sapiens [11] = organism: Homo sapiens; assay: Induction of apoptosis in human RC-58T/h/SA#4 cells assessed as p53 expression after 3 to 24 hrs by immunoblotting analysis relative to untreated control; format: functional, cell-based
Summary of the method: (§3)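 RC-58T/h/SA#4 cells seeded at 5 × 10^4 cells/mL and cultured 24 h, then given compound across a concentration series or at fixed dose over a time course. Lysates were quantified by BCA. 10 μg protein/lane run on 12% SDS-PAGE and transferred to nitrocellulose. Blots probed for p53, CHOP and β-actin with HRP secondary and ECL.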

[12] = Induction of apoptosis in human RC-58T/h/SA#4 cells assessed as p53 expression at 2.5 uM after 24 hrs by immunoblotting analysis relative to untreated control; format: functional; summary of the method: as §3
[13] = Induction of apoptosis in human RC-58T/h/SA#4 cells assessed as p53 expression at 20 uM after 24 hrs by immunoblotting analysis relative to untreated control; format: functional; summary of the method: as §3
[14] = Induction of apoptosis in human RC-58T/h/SA#4 cells assessed as CHOP expression at 2.5 uM after 24 hrs by immunoblotting analysis relative to untreated control; format: functional; summary of the method: as §3
[15] = Induction of apoptosis in human RC-58T/h/SA#4 cells assessed as CHOP expression at 5 uM after 24 hrs by immunoblotting analysis relative to untreated control; format: functional; summary of the method: as §3
[16] = Induction of apoptosis in human RC-58T/h/SA#4 cells assessed as CHOP expression at 20 uM after 24 hrs by immunoblotting analysis relative to untreated control; format: functional; summary of the method: as §3
[17] = Induction of apoptosis in human RC-58T/h/SA#4 cells assessed as CHOP expression at 40 uM after 24 hrs by immunoblotting analysis relative to untreated control; format: functional; summary of the method: as §3
[18] = Induction of apoptosis in human RC-58T/h/SA#4 cells assessed as p53 expression at 20 uM after 6 hrs by immunoblotting analysis relative to untreated control; format: functional; summary of the method: as §3
[19] = Sensitization of TRAIL-induced cytotoxicity against human RWPE1 cells assessed as cell viability at 20 uM after 24 hrs by SRB assay; format: cell-based; details: rwpe-1, 24 h
Summary of the method: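 Cells seeded at 5 × 10^4 cells/mL, grown in DMEM with 10% FBS, and given the compound with or without 100 ng/mL TRAIL for 24 h at 37 °C, 5% CO2. RWPE-1 tested at 20 μM. Cells fixed in 12% TCA for 1 h at 4 °C, stained 1 h with 0.4% SRB, washed in 1% acetic acid, dye dissolved in 10 mM Tris and absorbance read. Three experiments, means ± SD.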

Homo sapiens [20] = organism: Homo sapiens; assay: Sensitization of TRAIL-induced apoptosis in human RC-58T/h/SA#4 cells at 20 uM after 24 hrs by annexin-V/propidium iodide staining-based flow cytometry relative to control; format: functional, cell-based
Summary of the method: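 RC-58T/h/SA#4 cells seeded at 1 × 10^5 cells/mL in 6-well plates and given 20 μM compound and/or 100 ng/mL TRAIL for 24 h. Cells washed in ice-cold PBS, labelled with annexin V Alexa Fluor 488 for 30 min at 4 °C in the dark, then with PI. Annexin V-positive fraction counted by flow cytometry; three independent experiments, means ± SD, Student's t-test.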

[21] = Induction of apoptosis in human RC-58T/h/SA#4 cells assessed as accumulation at Sub-G1 phase at 20 uM after 24 hrs by annexin-V/propidium iodide staining-based flow cytometry (reference value: 4.8%); format: functional
[22] = Sensitization of TRAIL-induced apoptosis in human RC-58T/h/SA#4 cells assessed as procaspase-9 activation at 20 uM after 24 hrs by immunoblotting analysis relative to untreated control; format: functional
Summary of the method: (§4)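 Cells seeded at 5 × 10^4 cells/mL and cultured 24 h, then given 20 μM compound and/or 100 ng/mL TRAIL for 24 h. Whole-cell lysate made in Tris/NaCl/EDTA/NaF/pyrophosphate/PMSF/aprotinin buffer, 30 min on ice, protein measured by BCA. 12% SDS-PAGE at 10 μg/lane, nitrocellulose blot, primary antibodies (caspase-3, -8, -9, Bax, Bcl-2, PARP) overnight at 4 °C, HRP secondary, ECL.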

[23] = Sensitization of TRAIL-induced apoptosis in human RC-58T/h/SA#4 cells assessed as Bcl-2 activation at 20 uM after 24 hrs by immunoblotting analysis relative to untreated control; format: functional; summary of the method: as §4
[24] = Induction of apoptosis in human RC-58T/h/SA#4 cells assessed as procaspase-8 activation at 20 uM after 24 hrs by immunoblotting analysis relative to untreated control; format: functional; summary of the method: as §4

In the case of `CC(C)/C=C/C(=O)c1ccoc1`, the Ratio [1] is reported as 0.7, the Ratio (Homo sapiens [2]) is reported as 1.2 and the Activity (Homo sapiens [3]) is reported as “Dose-dependent effect”. The Ratio [4] was 1.1, the Ratio [5] was 1 and the Ratio [6] was 1.3. For the same compound, the Ratio [7] was 1, the Ratio [8] was 1.5 and the Ratio [9] was 0.8. The Ratio [10] was 0.9, the Activity (Homo sapiens [11]) was “Dose-dependent effect” and the Ratio [12] was 1.2. The Ratio [13] was 2.3, the Ratio [14] was 1.3 and the Ratio [15] was 1.3. For the same compound, the Ratio [16] was 1.8, the Ratio [17] was 2 and the Ratio [18] was 1.1. The Activity [19] was “Toxic”, the Activity (Homo sapiens [20]) was “Active” and the Activity [21] was 10.1%. The Ratio [22] was 0.5, the Ratio [23] was 0.5 and the Ratio [24] was 1.2.
